Consider two molecules from ChEMBL document CHEMBL3244273, “Analgesic activity of novel spiro heterocycles. 2-Amino-7-oxa-3-thia-1-azaspiro[5,5]undec-1-enes and related compounds” (J Med Chem, 1978).

SMILES strings stand for the structures. Activity calls are given as the source filed them.

Series [1] concerns Rattus norvegicus. As to the kind of experiment: Analgesic activity against po dosed yeast-induced inflamed foot Sprague-Dawley rat model assessed as increase in pain threshold in inflamed paw measured after 2 hrs. The conditions noted are these: Rattus norvegicus, Sprague-Dawley, po, 2 h; read-out: ED50. It is filed as functional.
Series [2] is filed under the species Rattus norvegicus. Description: Antiinflammatory activity against mycobacterial adjuvant-induced arthritis in rat. Type of series: functional, organism-based.
For series [3], the system named is Rattus norvegicus. As to the kind of experiment: Analgesic activity in po dosed Sprague-Dawley rat by tail flick assay. Type of series: functional.
Another series has as its system Mus musculus. Description: Analgesic activity in po dosed CF-1 mouse assessed as reduction in phenylquinone-induced writhing responses administered 15 mins prior to phenylquinone challenge. It is filed as functional. The settings on record: Mus musculus, CF-1, po; read-out: ED50. Background: Writhing tests count abdominal constrictions after an irritant is injected.

Series [4] can be described thus: Acute toxicity in ip dosed CF-1S mouse assessed as mortality measured for 24 hrs. It is filed as organism-based. The conditions noted are these: in vivo. The method in brief:
(§1)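 Male and female CF-1S mice (17-25 g) received the compound suspended in gum acacia solution, orally or intraperitoneally, in groups of six to ten per dose level. Mortality was followed for 24 h after ip dosing and for 5 days after oral dosing. LD50 was calculated by the Miller-Tainter method.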

Series [5] in a line: Acute toxicity in po dosed CF-1S mouse assessed as mortality measured for 5 days. Type of series: organism-based. The settings on record: in vivo. The method in brief:
as §1

The nature of series [6]: Retardation factor of the compound using benzene-ethyl acetate at ratio of 1:1 as solvent system by thin layer chromatography. It is filed as physicochemical.
Series [7] is described as follows: Retardation factor of the compound using benzene-triethylamine at ratio of 9:1 as solvent system by thin layer chromatography. It is filed as physicochemical.

By ED50 is commonly meant the dose that gives a 50% effect, or the effect in half of the subjects. By LD50 is commonly meant the dose at which mortality reaches 50%. As to `Cc1ccc(C(=O)/N=C2\NC3(CCCCO3)CCS2)cc1` (stereo unspecified), the ED50 in the series on Rattus norvegicus [1] was 0.9 mg/kg; with Rattus norvegicus [3], over 25 mg/kg; in the series with Mus musculus it was 60 mg/kg. Moreover, in the series listed under Rattus norvegicus [2], the result was inactive. In series [4], the LD50 at 24 h was over 400 mg/kg. In series [5], the LD50 at 120 h amounted to 1120 mg/kg.
As for `c1ccc(CNC2=NC3(CCCCO3)CCS2)cc1` (racemic), the ED50 is over 100 mg/kg with Rattus norvegicus [1] and over 200 mg/kg with Mus musculus. For the same molecule, in the series listed under Rattus norvegicus [2], the outcome was inactive. Further, the Rf in series [6] is given as 0.15; in series [7] it was 0.5.
